High-throughput results: PubChem BioAssay, Broad Institute
miR-122 sensor: miR-122 Renilla sensor signal increase in Huh7, primary screen, miR-122 inhibitor project, cell-based, single point, plate reader; AID 602342, 2012; Huh7 miR-122 Renilla luciferase sensor, 48 h; neutral wells = 0, positive control = 100; activation (reporter increase), % at 12.5 µM; 340,000 compounds, 0.3% hits;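 active means mean replicate activation score at least 90 and every replicate individually at or above 90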;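 further: higher luciferase means less miR-122 activity so hits act as miR-122 inhibitors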
CAL PDZ FP-1: untagged CAL PDZ binding inhibitors, primary screen, biochemical, fluorescence polarization, HTS; Golgi-associated PDZ and coiled-coil motif-containing protein (Homo sapiens), Q9HD26; purified CAL PDZ, TMR-peptide fluorescence polarization, 1 h; inhibition, % at 24.9 µM; 300,000 compounds, 0.92% hits;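 active means mean inhibition of at least 30% with at least half of replicates also reaching 30%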;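 further: 0% = DMSO neutral control and 100% = excess unlabeled competitor peptide PRC23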
ARNT TACC3 PPI: disruptors of ARNT/TACC3 protein interaction, primary screen, biochemical, AlphaScreen, single concentration. Transforming acidic coiled-coil-containing protein 3 (Homo sapiens), Q9Y6A5. AlphaScreen His-ARNT PAS-B/GST-TACC3 binding, luminescence; TACC3 fragment carries E629A point mutation. inhibition, % at 9.99 µM. 390,000 compounds, 0.66% hits. AID 623870, 2012;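 active means mean inhibition of replicates at least 50% and at least half of replicates each reaching 50%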;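 further: 0% = complete ARNT plus TACC3 wells and 100% = ARNT alone without TACC3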
SR-BI DiI-HDL act: activators of SR-BI mediated DiI-HDL uptake, primary screen, ldlA[mSR-BI] CHO cells, DiI fluorescence. 3 h; 100 = double the neutral-control signal. 320,000 compounds, 0.096% hits. activation, % at 12.5 µM;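 active means mean replicate activation of at least 60% and every replicate at or above 60%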;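 further: 0% = median plate neutral-control signal and 100% = twice that signal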
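Assay system: LDL receptor-deficient CHO ldlA cells overexpressing murine SR-BI / Medium: BSA-supplemented, HEPES-buffered Ham's F12, pH 7.4 / Probe or stimulus: DiI-labelled HDL at 10 µg/mL final / Timing: compound with DiI-HDL co-incubation, 3 h at 37 °C / Technique: bottom-read cell fluorescence after medium removal, ex 550/em 595 nm / Measure: HDL uptake via cellular fluorescence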
CAL PDZ FP-2: CAL PDZ peptide-binding inhibitors, primary screen, biochemical, fluorescence polarization, Cer-tagged CAL PDZ, HTS; Golgi-associated PDZ and coiled-coil motif-containing protein (Homo sapiens), Q9HD26; purified CAL PDZ, TMR-peptide fluorescence polarization, 1 h; inhibition, % at 20 µM; 330,000 compounds, 0.02% hits; AID 504414, 2011;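 active means highest replicate inhibition of at least 40%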;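 further: plate controls were DMSO neutral control wells for no effect and unlabeled competitor peptide control wells for full effect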
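System: tagged CAL PDZ domain. Schedule: 1 h room-temperature incubation prior to read. Signal: fluorescence polarization (mP). Measure: percent inhibition from loss of millipolarization.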
SR-BI DiI inh: inhibitors of SR-BI mediated HDL lipid uptake, primary screen, ldlA[mSR-BI] cells, fluorescence, single point; Scavenger receptor class B member 1 (Mus musculus), Q61009; ldlA[mSR-BI] CHO cells, DiI-HDL uptake fluorescence, 3 h; inhibition, % at 12.5 µM; 320,000 compounds, 0.96% hits;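 active means mean replicate inhibition of at least 70% and a set share of replicates each scoring 70 or more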;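 further: 0% = median of neutral control wells and 100% = median of positive control wells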
Target sequence (Q61009 whole entry, looked up): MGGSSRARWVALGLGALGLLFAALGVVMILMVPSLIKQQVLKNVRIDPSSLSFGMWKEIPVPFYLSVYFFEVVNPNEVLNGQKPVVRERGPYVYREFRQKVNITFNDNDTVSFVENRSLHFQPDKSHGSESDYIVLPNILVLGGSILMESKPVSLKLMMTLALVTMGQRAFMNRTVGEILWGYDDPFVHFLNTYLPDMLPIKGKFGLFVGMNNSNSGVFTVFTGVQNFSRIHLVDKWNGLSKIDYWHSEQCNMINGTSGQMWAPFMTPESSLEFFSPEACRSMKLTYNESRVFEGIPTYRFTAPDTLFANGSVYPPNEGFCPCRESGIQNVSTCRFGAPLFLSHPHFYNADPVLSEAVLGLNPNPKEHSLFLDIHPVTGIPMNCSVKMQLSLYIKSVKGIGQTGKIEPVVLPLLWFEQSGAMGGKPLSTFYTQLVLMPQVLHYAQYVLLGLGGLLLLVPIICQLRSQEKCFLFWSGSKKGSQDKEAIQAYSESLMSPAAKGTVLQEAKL
Numbers without * were called inactive; x = not tested or not shown; [ ] = another dose, or the depositor's remark. Shown are actives, neighbours in structure and some others; about 2.1% of the full set was active somewhere.

SMILES	miR-122 sensor	CAL PDZ FP-1	ARNT TACC3 PPI	SR-BI DiI-HDL act	CAL PDZ FP-2	SR-BI DiI inh
COc1ccc(-c2[nH]c(-c3ccc(SC)cc3)nc2SCC(=O)Nc2nccs2)cc1	x	0	3	-87	-1	87*
Cc1cc(Cl)c(S(=O)(=O)Nc2ccc3c(c2)OCCO3)cc1OCC(=O)NC1CCCCC1	157*	-3	-8	15	-1	-15
COc1ccc(-c2nc(NC(=O)c3ccccc3)sc2-c2ccc([N+](=O)[O-])cc2)cc1	1	1	-2	-79	-2	79*
COc1ccc(C(=O)OCc2cc(=O)oc3c(C)c(C)ccc23)cc1S(=O)(=O)N1CCOCC1	0	x	x	x	x	x
Cc1nn(C(C)(C)C)c(OC(=O)c2ccco2)c1Sc1ccccc1	-12	141*	-2	12	x	-12
CO[C@H]1CN(C)C(=O)c2cc(NC(=O)C3CCC3)ccc2OC[C@H](C)N(Cc2ccccn2)C[C@@H]1C	x	x	0	x	x	x
COc1ccccc1NC(=O)N[C@@H]1CC[C@H](CC(=O)N[C@@H](C)c2ccccc2)O[C@H]1CO	x	x	-1	x	x	x
COc1ccc(C(=O)N/N=C(\C)CC(=O)Nc2ccc(N(C)C)cc2)c(OC)c1	1	x	7	-49	0	49
CCN(CC)C(=O)COc1ccc(N(C)S(=O)(=O)c2ccc(NC(C)=O)cc2)cc1	2	71*	-6	6	0	-6
O=C(Nc1ccc2ccccc2c1)c1ccccc1Cl	-5	x	x	x	x	x
CN(C)C(=O)c1ccc(-c2ccc([C@H]3[C@@H](CO)N4CCCCN(C(=O)C5CCC5)C[C@@H]34)cc2)cc1	-28[16.7 µM]	x	-4	x	x	x
COc1cc(OC)c(NC(=S)Nc2cccc(C(C)=O)c2)cc1Cl	9	-3	3	-87	-1	87*
COCC(=O)N(C)C[C@H]1Oc2cc(C#CC3CCCC3)ccc2S(=O)(=O)N([C@@H](C)CO)C[C@@H]1C	1[16.7 µM]	x	x	x	x	x
COc1ccc(C2CC(c3cccc(Cl)c3)=NN2c2ccc(S(N)(=O)=O)cc2)cc1 (stereo not drawn)	0	0	-25	-77	1	77*
O=C(C[C@H]1CC[C@@H](NC(=O)C2CCOCC2)[C@H](CO)O1)Nc1nccs1	x	x	4	x	x	x
C/C(CCc1oc2c(Br)cc(Br)cc2c1-c1ccc(C)o1)=N\O	x	-4	-1	-78	3	78*
CCCNC(=O)NNC(=O)c1cc(-c2ccc3c(c2)OCO3)nc2ccccc12	102*	-3	2	-23	-2	23
Cc1ccccc1-c1cc(=O)c2c(O)cccc2o1	2	-2	4	-4	0	-2
COc1cc(OC)c(NC2=CC(=O)C(=O)c3ccccc32)cc1Cl	0	-5	7	-102	-1	102*
C[C@@H]1CCCCO[C@H](CN(C)C(=O)c2ccncc2)[C@@H](C)CN([C@@H](C)CO)C(=O)c2cc(NC(=O)Cc3ccccc3)ccc2O1	-5[16.7 µM]	x	-8	x	x	x
COc1ccc(S(=O)(=O)N2CCOCC2)cc1C(=O)NCc1ccccc1CN1CCCC1	-10	-5	2	-33	-2	33
C/C=C/c1ccc2c(c1)O[C@@H](CN(C)CC1CC1)[C@@H](C)CN([C@H](C)CO)S2(=O)=O	-2[16.7 µM]	x	x	x	x	x
Cc1ccc(C(=O)NNC(=O)c2ccccc2O)cc1S(=O)(=O)N1CCCCC1	x	1	0	-78	-1	78*
C[C@H](CO)N1C[C@H](C)[C@@H](CN(C)C(=O)C2CCOCC2)Oc2ncc(C#CC(C)(C)O)cc2C1=O	-4[16.7 µM]	x	-4	x	x	x
CCn1ncc(/C=N\NC(=O)c2ccc3c(c2)c(C)c(C)n3Cc2ccccc2)c1C	10	-2	-2	-25	1	25
SMILES	miR-122 sensor	CAL PDZ FP-1	ARNT TACC3 PPI	SR-BI DiI-HDL act	CAL PDZ FP-2	SR-BI DiI inh
COc1ccccc1C(=O)N1C[C@@H]2[C@H](c3ccccc31)[C@H](CO)N2CC1CCOCC1	7[16.7 µM]	x	-3	x	x	x
O=C(C[C@H]1C=C[C@@H](NC(=O)c2ccccn2)[C@@H](CO)O1)NCc1cc(F)cc(F)c1	x	x	8	x	x	x
O=C(Nc1nc2ccc(Br)cc2s1)c1ccco1	4	x	-3	-93	-4	93*
Cc1c(N(C)S(=O)(=O)c2cc(C(=O)N3CCCC3)ccc2Cl)c(=O)n(-c2ccccc2)n1C	-4	-1	1	10	0	-10
O=C(CCCn1c(=O)[nH]c2ccsc2c1=O)NC1CCCCC1	x	-1	-15	29	0	-29
CN1C(=O)c2cc(NC(=O)c3ccc(F)c(F)c3)ccc2OC[C@H]2O[C@H](CC(=O)N3CCOCC3)CC[C@H]21	-2[16.7 µM]	x	-2	x	x	x
O=C(C[C@H]1C[C@@H]2c3cc(NC(=O)NC4CCCC4)ccc3O[C@@H]2[C@H](CO)O1)NCc1ccccc1	-2[16.7 µM]	x	-16	x	x	x
CC(/C=N/NC(=O)c1ccncc1)=C\c1ccccc1	0	-1	5	16	-6	-16
CCN(C(=O)c1ccc(=O)[nH]c1)c1c(N)n(Cc2ccccc2)c(=O)[nH]c1=O	-5	x	2	12	-1	-12
COc1ccc(OC)c(NC(=O)/C=C/c2ccccc2[N+](=O)[O-])c1	-6	-3	-4	-86	1	86*
Cc1ccc(S(=O)(=O)N2CCN(C(=O)N(C)C)CC2)cc1	17	-5	-4	14	67*	-14
COc1ccc(OC)c(/C=C/C(=O)Nc2cccc(S(=O)(=O)N3CCCC3)c2)c1	x	6	-2	-87	-2	87*
